From ChEMBL document CHEMBL3797175, “Discovery of 6-(difluoro(6-(4-fluorophenyl)-[1,2,4]triazolo[4,3-b][1,2,4]triazin-3-yl)methyl)quinoline as a highly potent and selective c-Met inhibitor” (Eur J Med Chem, 2016)
Active and inactive are the calls of the source. No cut-off for these calls is given here.

Columns and labels:
[1] = biological target: Vascular endothelial growth factor receptor 2 (Homo sapiens) (UniProt P35968); assay: Inhibition of recombinant KDR (unknown origin) using poly (Glu, Tyr) 4:1 as substrate at 1000 nM incubated for 60 mins by ELISA relative to control
Vascular endothelial growth factor receptor 2 (Homo sapiens), sequence (P35968 whole entry): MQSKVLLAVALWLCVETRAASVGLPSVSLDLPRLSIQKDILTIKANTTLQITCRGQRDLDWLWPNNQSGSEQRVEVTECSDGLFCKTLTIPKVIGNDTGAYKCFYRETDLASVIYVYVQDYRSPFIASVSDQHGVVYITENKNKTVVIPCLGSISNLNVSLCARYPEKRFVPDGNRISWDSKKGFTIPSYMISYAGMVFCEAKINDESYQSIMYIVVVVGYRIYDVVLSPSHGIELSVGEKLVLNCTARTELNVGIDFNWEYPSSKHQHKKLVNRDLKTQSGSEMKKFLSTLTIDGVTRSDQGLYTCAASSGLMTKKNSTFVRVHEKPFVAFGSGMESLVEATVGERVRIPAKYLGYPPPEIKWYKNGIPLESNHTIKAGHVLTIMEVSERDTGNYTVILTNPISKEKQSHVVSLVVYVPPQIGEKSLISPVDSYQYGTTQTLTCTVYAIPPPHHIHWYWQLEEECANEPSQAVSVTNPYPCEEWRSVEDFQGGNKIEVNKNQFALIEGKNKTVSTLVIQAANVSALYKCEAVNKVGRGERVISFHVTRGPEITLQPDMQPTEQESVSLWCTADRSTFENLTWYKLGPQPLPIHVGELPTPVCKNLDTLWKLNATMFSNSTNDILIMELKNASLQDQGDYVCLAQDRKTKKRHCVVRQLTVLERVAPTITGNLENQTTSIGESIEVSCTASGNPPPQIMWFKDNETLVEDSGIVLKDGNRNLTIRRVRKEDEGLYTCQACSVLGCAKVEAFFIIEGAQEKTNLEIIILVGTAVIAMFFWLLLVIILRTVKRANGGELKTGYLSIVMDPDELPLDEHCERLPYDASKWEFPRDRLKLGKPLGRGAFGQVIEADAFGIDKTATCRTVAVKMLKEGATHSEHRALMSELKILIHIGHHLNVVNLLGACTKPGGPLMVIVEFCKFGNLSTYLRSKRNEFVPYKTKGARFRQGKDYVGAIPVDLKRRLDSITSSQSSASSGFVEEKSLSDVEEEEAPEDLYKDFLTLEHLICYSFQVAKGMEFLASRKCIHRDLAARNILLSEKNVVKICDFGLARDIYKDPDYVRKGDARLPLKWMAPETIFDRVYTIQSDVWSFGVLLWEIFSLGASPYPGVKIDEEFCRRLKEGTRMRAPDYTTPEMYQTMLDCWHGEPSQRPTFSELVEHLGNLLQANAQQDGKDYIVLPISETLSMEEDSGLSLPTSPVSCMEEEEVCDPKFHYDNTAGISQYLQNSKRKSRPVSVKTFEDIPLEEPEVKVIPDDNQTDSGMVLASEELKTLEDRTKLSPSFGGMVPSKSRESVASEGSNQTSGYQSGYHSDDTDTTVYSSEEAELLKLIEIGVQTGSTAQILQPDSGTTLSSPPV
Method in brief: (§1)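 Recombinant tyrosine kinases assayed on wells precoated with poly(Glu,Tyr)4:1 (20 µg/mL). ATP 10 µmol/L in HEPES pH 7.4 buffer with MgCl2, MnCl2, Na3VO4 and DTT; compound in 1% DMSO, 1% DMSO as control. Reaction 60 min at 37 °C. Phosphotyrosine detected with PY99 and HRP anti-mouse, o-phenylenediamine, A490. Inhibition % relative to control; two experiments.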

[2] = Selectivity ratio of IC50 for human Bel7404 cells to IC50 for human EBC1 cells; type: ADME, cell-based
Method in brief: (§2)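 Both IC50s in each ratio come from one proliferation assay. Cells were seeded and exposed the next day to a range of concentrations for 72 h, then read by SRB or MTT. IC50s were fitted by four-parameter concentration–response, with each concentration at least in triplicate and at least 2 experiments. BaF3/TPR-Met is murine pre-B BaF3 transfected with TPR-MET and puromycin-selected.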

[3] = biological target: Platelet-derived growth factor receptor alpha (Homo sapiens) (UniProt P16234); assay: Inhibition of recombinant PDGFRalpha (unknown origin) using poly (Glu, Tyr) 4:1 as substrate at 1000 nM incubated for 60 mins by ELISA relative to control; method in brief: as §1
Platelet-derived growth factor receptor alpha (Homo sapiens), sequence (P16234 whole entry): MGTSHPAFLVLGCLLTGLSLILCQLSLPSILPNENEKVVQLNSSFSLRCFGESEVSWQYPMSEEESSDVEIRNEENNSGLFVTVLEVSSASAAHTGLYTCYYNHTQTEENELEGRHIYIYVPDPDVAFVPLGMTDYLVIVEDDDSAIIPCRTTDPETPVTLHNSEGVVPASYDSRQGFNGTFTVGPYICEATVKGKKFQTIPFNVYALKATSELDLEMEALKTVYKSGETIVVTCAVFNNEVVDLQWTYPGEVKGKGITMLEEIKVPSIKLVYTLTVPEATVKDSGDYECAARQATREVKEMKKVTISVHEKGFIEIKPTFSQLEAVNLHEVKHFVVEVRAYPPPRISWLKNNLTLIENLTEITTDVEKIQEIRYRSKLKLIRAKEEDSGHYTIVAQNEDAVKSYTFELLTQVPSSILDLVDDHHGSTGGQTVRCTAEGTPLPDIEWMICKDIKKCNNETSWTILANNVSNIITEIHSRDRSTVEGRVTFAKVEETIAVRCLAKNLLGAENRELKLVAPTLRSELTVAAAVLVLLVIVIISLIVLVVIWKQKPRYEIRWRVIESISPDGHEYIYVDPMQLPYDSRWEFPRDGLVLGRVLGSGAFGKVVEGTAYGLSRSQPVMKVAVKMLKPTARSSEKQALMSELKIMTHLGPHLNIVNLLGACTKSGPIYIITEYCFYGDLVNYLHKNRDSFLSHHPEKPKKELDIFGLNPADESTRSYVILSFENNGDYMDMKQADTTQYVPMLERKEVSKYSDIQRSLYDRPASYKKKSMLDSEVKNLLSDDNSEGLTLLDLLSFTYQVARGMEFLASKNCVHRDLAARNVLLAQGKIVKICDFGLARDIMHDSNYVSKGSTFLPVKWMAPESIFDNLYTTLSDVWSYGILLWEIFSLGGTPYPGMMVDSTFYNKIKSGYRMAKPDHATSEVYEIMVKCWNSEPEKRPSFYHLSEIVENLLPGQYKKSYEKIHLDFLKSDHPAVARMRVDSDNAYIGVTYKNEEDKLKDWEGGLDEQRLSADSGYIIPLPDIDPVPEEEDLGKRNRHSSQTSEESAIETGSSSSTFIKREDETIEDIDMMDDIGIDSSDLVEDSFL

[4] = Antiproliferative activity against human SPCA1 cells after 72 hrs by SRB or MTT assay; type: functional, cell-based; conditions: SPCA1, 72 h
Method in brief: (§3)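 Cells seeded, exposed next day to a range of concentrations for 72 h. Growth read by sulforhodamine B or MTT. IC50 from four-parameter concentration-response fit. Each concentration tested at least in triplicate, with at least 2 experiments.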

[5] = Selectivity ratio of IC50 for human NCI-H3122 cells to IC50 for human MKN45 cells; type: ADME, cell-based; conditions: mkn-45; method in brief: as §2
[6] = biological target: Macrophage-stimulating protein receptor (Homo sapiens) (UniProt Q04912); assay: Inhibition of recombinant RON (unknown origin) using poly (Glu, Tyr) 4:1 as substrate at 1000 nM incubated for 60 mins by ELISA relative to control; method in brief: as §1
Macrophage-stimulating protein receptor (Homo sapiens), sequence (Q04912 25-304 limits assumed): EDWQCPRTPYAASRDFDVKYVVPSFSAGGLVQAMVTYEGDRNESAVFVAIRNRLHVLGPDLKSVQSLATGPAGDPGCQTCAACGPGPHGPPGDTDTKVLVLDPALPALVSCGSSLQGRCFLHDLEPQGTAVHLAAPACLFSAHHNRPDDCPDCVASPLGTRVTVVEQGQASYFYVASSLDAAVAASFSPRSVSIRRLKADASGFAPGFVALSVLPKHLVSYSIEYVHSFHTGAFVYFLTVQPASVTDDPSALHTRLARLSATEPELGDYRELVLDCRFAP
Macrophage-stimulating protein receptor (Homo sapiens), sequence (Q04912 310-1400 limits assumed): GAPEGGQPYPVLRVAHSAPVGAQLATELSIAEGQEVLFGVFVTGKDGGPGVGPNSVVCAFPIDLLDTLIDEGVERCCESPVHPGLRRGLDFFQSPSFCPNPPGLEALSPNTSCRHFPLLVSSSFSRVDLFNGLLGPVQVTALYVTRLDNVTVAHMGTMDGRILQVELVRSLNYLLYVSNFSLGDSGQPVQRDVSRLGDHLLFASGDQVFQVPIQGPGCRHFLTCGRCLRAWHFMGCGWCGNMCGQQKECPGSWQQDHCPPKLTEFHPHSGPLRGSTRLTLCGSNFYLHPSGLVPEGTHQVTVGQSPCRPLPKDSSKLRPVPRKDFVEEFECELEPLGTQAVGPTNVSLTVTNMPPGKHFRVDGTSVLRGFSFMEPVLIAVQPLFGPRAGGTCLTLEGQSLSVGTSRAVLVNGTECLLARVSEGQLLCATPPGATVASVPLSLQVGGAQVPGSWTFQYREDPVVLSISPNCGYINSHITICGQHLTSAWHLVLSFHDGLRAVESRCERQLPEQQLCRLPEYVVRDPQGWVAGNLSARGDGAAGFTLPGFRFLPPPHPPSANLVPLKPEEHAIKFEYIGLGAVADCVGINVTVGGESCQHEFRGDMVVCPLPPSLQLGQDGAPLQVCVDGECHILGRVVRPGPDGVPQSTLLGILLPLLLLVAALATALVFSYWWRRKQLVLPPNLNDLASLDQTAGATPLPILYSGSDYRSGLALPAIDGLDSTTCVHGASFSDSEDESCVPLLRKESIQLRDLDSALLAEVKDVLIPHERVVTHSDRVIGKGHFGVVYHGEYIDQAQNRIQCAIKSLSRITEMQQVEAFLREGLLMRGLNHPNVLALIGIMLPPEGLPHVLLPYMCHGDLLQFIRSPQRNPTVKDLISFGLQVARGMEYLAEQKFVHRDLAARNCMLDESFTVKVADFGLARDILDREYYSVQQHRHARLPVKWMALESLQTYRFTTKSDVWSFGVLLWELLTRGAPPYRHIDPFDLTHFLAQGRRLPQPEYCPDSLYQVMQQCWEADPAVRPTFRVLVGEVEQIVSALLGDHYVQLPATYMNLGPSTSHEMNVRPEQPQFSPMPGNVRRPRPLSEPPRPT

[7] = biological target: Hepatocyte growth factor receptor (Homo sapiens, UniProt P08581); assay: Inhibition of c-Met phosphorylation at Tyrosine 1234 in human MKN45 cells at 10 nM after 1 hr by Western blot analysis; type: cell-based; conditions: MKN-45
Method in brief: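 EBC-1 or MKN45 cells treated with compound 1 h at 37 °C without HGF, then lysed in 1× SDS sample buffer. Lysates run on 10% SDS-PAGE and transferred to nitrocellulose. Probed with antibodies to c-Met, phospho-c-Met, phospho-ERK1/2, phospho-AKT, AKT and GAPDH, then HRP secondary. ECL detection.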

EBC-1 = assay: Antitumor activity against human EBC1 cells xenografted in po dosed athymic nude mouse assessed as tumor growth inhibition administered bid for 21 days measured twice a week during compound dosing; type: functional, organism-based
Method in brief: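 Nude mice bearing s.c. tumours. Cells were first grown s.c. to 700–800 mm³, then 1.5 mm³ fragments were transplanted s.c. into the right flank. Mice were randomised at 100–200 mm³ (n=6 treated, n=12 vehicle) and dosed orally twice daily for 21 days. Caliper measurement twice weekly; TV = length×width²/2. TGI taken on the final day versus vehicle; Student's t test.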

[8] = Selectivity ratio of IC50 for human SPCA1 cells to IC50 for human EBC1 cells; type: ADME, cell-based; conditions: SPCA1 cells versus EBC1 cells
[9] = Selectivity ratio of IC50 for human NCI-H358 cells to IC50 for human EBC1 cells; type: ADME, cell-based; method in brief: as §2
[10] = Selectivity ratio of IC50 for human Bel7404 cells to IC50 for mouse BAF3 cells expressing TPR-MET; type: ADME, cell-based; method in brief: as §2
[11] = Selectivity ratio of IC50 for human Calu3 cells to IC50 for mouse BAF3 cells expressing TPR-MET; type: ADME, cell-based; method in brief: as §2
[12] = Selectivity ratio of IC50 for human BGC823 cells to IC50 for mouse BAF3 cells expressing TPR-MET; type: ADME, cell-based; method in brief: as §2
[13] = biological target: Proto-oncogene tyrosine-protein kinase ROS (Homo sapiens) (UniProt P08922); assay: Inhibition of recombinant ROS1 (unknown origin) using poly (Glu, Tyr) 4:1 as substrate at 1000 nM incubated for 60 mins by ELISA relative to control; method in brief: as §1
[14] = Selectivity ratio of IC50 for human SMMC7721 cells to IC50 for mouse BAF3 cells expressing TPR-MET; type: ADME, cell-based
[15] = Antiproliferative activity against human NCI-H3122 cells after 72 hrs by SRB or MTT assay; type: functional, cell-based; conditions: NCI-H3122, 72 h; method in brief: as §3
[16] = Selectivity ratio of IC50 for human NCI-HCC827 cells to IC50 for human EBC1 cells; type: ADME, cell-based; method in brief: as §2
[17] = biological target: TPR/MET fusion protein (Mus musculus) (UniProt P16056+F6ZDS4); assay: Inhibition of TPR-MET in mouse BAF3 cells assessed as reduction in ERK phosphorylation at Tyrosine 204 at 10 nM after 1 hr by Western blot analysis; type: cell-based
Method in brief: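 BaF3 stably expressing TPR-MET (puromycin-selected), grown with IL-3-conditioned medium. Treated 1 h at 37 °C, lysed in SDS sample buffer. 10% SDS-PAGE and immunoblot for phospho-c-Met, phospho-ERK1/2, phospho-AKT and totals; ECL detection.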

[18] = Antiproliferative activity against human SPCA4 cells after 72 hrs by SRB or MTT assay; type: functional, cell-based; conditions: SPC-A4, 72 h; method in brief: as §3
[19] = Antiproliferative activity against human SGC7901 cells after 72 hrs by SRB or MTT assay; type: functional, cell-based; conditions: SGC-7901, 72 h; method in brief: as §3
[20] = Selectivity ratio of IC50 for human MGC803 cells to IC50 for human EBC1 cells; type: ADME, cell-based; conditions: mgc-803; method in brief: as §2
[21] = Selectivity ratio of IC50 for human NCI-H292 cells to IC50 for human EBC1 cells; type: ADME, cell-based; method in brief: as §2
[22] = Selectivity ratio of IC50 for human NCI-H596 cells to IC50 for human MKN45 cells; type: ADME, cell-based; conditions: mkn-45; method in brief: as §2
[23] = Selectivity ratio of IC50 for human NCI-H1299 cells to IC50 for mouse BAF3 cells expressing TPR-MET; type: ADME, cell-based; method in brief: as §2
[24] = Selectivity ratio of IC50 for human SPCA1 cells to IC50 for mouse BAF3 cells expressing TPR-MET; type: ADME, cell-based; conditions: SPCA1 cells versus BAF3 cells expressing TPR-MET
[25] = Selectivity ratio of IC50 for human MGC803 cells to IC50 for human MKN45 cells; type: ADME, cell-based; conditions: mgc-803; method in brief: as §2
[26] = biological target: Tyrosine-protein kinase ABL1 (Homo sapiens) (UniProt P00519); assay: Inhibition of recombinant ABL (unknown origin) using poly (Glu, Tyr) 4:1 as substrate at 1000 nM incubated for 60 mins by ELISA relative to control; method in brief: as §1
Tyrosine-protein kinase ABL1 (Homo sapiens), sequence (P00519 whole entry): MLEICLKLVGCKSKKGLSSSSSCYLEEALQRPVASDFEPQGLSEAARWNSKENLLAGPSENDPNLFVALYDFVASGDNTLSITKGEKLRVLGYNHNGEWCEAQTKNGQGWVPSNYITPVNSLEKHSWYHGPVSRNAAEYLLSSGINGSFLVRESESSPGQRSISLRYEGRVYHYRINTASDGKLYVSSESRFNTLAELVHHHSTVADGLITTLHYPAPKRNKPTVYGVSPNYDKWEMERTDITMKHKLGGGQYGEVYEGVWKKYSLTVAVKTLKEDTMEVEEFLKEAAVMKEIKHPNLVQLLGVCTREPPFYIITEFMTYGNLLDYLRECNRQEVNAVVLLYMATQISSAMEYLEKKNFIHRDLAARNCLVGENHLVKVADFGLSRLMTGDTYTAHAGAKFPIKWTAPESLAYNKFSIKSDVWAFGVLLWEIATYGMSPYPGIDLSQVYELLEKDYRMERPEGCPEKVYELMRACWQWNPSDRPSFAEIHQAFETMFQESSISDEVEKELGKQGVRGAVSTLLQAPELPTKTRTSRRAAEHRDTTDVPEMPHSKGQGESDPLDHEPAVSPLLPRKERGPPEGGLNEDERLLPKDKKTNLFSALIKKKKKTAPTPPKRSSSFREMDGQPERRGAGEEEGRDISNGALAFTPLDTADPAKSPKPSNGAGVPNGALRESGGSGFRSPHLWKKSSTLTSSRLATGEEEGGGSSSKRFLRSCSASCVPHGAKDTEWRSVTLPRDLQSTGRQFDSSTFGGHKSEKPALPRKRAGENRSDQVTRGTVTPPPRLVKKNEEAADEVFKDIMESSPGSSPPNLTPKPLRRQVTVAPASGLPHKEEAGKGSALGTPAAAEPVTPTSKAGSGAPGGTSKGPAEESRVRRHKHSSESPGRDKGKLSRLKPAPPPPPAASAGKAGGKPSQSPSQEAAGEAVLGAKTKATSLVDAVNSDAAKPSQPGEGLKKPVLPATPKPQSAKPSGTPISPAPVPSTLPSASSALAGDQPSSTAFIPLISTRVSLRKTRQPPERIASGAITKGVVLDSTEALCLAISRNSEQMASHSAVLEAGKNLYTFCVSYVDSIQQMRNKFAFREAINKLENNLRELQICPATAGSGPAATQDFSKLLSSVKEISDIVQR

In the case of `Fc1ccc(-c2cnc3nnc(C(F)(F)c4ccc5ncccc5c4)n3n2)cc1`, the inhibition [1] is reported as 15.3%, the “Ratio IC50” value [2] is reported as 10000 and the inhibition [3] is reported as 31.4%. For the same compound, the IC50 [4] was over 10 µM, the “Ratio IC50” value [5] was 10000 and the inhibition [6] was 33.9%. For the same compound, the inhibition [7] was “Active”, the TGI (EBC-1) was “Dose-dependent effect” and the selectivity ratio [8] was over 10000. For the same compound, the “Ratio IC50” value [9] was 10000, the “Ratio IC50” value [10] was 10000 and the Ratio IC50 [11] was over 10000. For the same compound, the Ratio IC50 [12] was over 10000, the inhibition [13] was 10.6% and the “Ratio IC50” value [14] was 10000. The IC50 [15] was over 10 µM, the “Ratio IC50” value [16] was 10000 and the inhibition [17] was “Active”. The IC50 [18] was over 10 µM, the IC50 [19] was over 10 µM and the Ratio IC50 [20] was over 10000. For the same compound, the “Ratio IC50” value [21] was 10000, the “Ratio IC50” value [22] was 10000 and the “Ratio IC50” value [23] was 10000. The selectivity ratio [24] was over 10000, the Ratio IC50 [25] was over 10000 and the inhibition [26] was 14.9%.
